# M4 antag: human M4 muscarinic receptor antagonists, primary screen, CHO cells, Fluo-8 calcium fluorescence. Muscarinic acetylcholine receptor M4 (Homo sapiens), P08173. CHO-hM4 cells, ACh EC80. inhibition, % at 3 µM. actives 0.73% (n = 360,000). AID 624125, 2012;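 active = inhibition above its plate's cutoff, the mean inhibition of sample wells plus 3 SD, cut at about 27% in these data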
# M4 ag: human M4 muscarinic receptor agonists, primary screen, CHO-K1 cells, Fluo-8 calcium fluorescence. Muscarinic acetylcholine receptor M4 (Homo sapiens), P08173. CHO-K1 hM4/Gqi5; vehicle 0%, full acetylcholine response 100%. activation, % at 3 µM. actives 0.14% (n = 360,000);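 active = activation above the run mean over all test wells plus 3 SD, cut at about 32% in these data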;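 also: peak over basal fluorescence ratio per well then scaled between controls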
# CHRM5 antagonist: human M5 muscarinic receptor antagonists, primary screen, CHO cells, Fluo-8 calcium fluorescence; Muscarinic acetylcholine receptor M5 (Homo sapiens), P08912; CHO-hM5 cells, ACh EC80; inhibition, % at 3 µM; actives 0.59% (n = 360,000); AID 624040, 2012;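 active = inhibition above a per-plate cutoff, the mean of that plate's test compounds plus 3 SD, cut at about 27% in these data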
# Target sequence (P08912 whole entry, looked up): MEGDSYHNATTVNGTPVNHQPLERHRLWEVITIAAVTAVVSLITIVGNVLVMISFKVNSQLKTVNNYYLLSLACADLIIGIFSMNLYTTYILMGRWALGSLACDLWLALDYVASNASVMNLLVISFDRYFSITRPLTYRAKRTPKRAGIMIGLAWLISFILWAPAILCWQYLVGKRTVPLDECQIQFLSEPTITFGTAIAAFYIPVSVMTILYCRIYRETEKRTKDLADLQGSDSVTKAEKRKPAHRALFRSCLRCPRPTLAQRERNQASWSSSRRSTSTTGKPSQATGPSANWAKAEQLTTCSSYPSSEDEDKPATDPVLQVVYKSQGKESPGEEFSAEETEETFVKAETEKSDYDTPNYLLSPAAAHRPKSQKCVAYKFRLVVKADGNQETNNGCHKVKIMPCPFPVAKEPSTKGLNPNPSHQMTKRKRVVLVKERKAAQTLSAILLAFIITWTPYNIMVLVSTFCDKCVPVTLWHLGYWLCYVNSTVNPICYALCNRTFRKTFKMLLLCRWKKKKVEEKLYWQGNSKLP
# CHRM5 PAM: human M5 muscarinic receptor positive allosteric modulators, primary screen, CHO-K1 cells, Fluo-8 calcium fluorescence; AID 624038, 2012; actives 0.3% (n = 360,000); activation, % at 3 µM; CHO-K1 hM5, ACh EC20 PAM; 0% = ACh EC20, 100% = ACh EC100; Muscarinic acetylcholine receptor M5 (Homo sapiens), P08912;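 active = activation above the run cutoff, the mean activation of all test compounds plus 3 SD, cut at about 18% in these data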
#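 Assay system: CHO-K1 hM5 cells. Also added: acetylcholine at EC20 concentration, added after compound. Dosing: 3 µM, single dose. Times: compound preincubation 140 s before EC20 acetylcholine addition. Signal: Fluo-8 calcium fluorescence. Measure: % activation relative to EC20 and EC100 ACh responses. Repeats: singlicate, one well per test compound.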
# CHRM4 PAM: human M4 muscarinic receptor positive allosteric modulators, primary screen, CHO-K1 cells, Fluo-8 calcium fluorescence. activation, % at 3 µM. Muscarinic acetylcholine receptor M4 (Homo sapiens), P08173. CHO-K1 hM4/Gqi5, ACh EC20; 0% = ACh EC20, 100% = maximal ACh. actives 0.4% (n = 360,000);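 active = activation above its plate's cutoff, the mean activation of sample wells plus 3 SD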
# CHRM5 agonist: human M5 muscarinic receptor agonists, primary screen, CHO-K1 cells, Fluo-8 calcium fluorescence. Muscarinic acetylcholine receptor M5 (Homo sapiens), P08912. CHO-K1 hM5 cells; 0% DMSO wells, 100% maximal acetylcholine response. actives 0.19% (n = 360,000). activation, % at 3 µM;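 active = activation above the run's mean over test compounds plus 3 SD, cut at about 23% in these data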;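 also: signal is peak over basal fluorescence ratio across the kinetic read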
# A number is an active result; i = inactive. Hits are enriched below; roughly 1.9% of the tested compounds scored in any of these assays.
SMILES,M4 antag,M4 ag,CHRM5 antagonist,CHRM5 PAM,CHRM4 PAM,CHRM5 agonist
CCOC(=O)C1=CC[C@@H](c2ccccc2)N(S(=O)(=O)c2ccc(C)cc2)[C@H]1C#N,32,i,i,i,i,i
COc1ccc2c(c1)OC[C@H]1[C@H]2N2C(=O)c3cc(C)ccc3NC(=O)[C@@]2(C)[C@H]1c1ccccc1,i,i,i,i,i,i
CCNc1ccc(C(=O)OCC(=O)N(Cc2ccccc2)C(C)(C)C)cc1[N+](=O)[O-],i,i,i,i,i,i
C=CCSc1nsc(NC(=O)Nc2ccc(F)cc2)n1,i,i,33,i,i,i
COc1ccc(S(=O)(=O)N2CCC(C(=O)NCCC(=O)NCc3cccnc3)CC2)cc1,i,i,i,i,i,i
COC(=O)c1oc2ccc(Br)cc2c1NC(=O)CCCN1C(=O)c2ccccc2C1=O,97.6,i,28.8,i,i,i
O=C(C1CC1)N1c2ccccc2Sc2ccccc21,i,i,i,i,i,i
O=C(c1ccc(Sc2cccc(Cl)c2)c([N+](=O)[O-])c1)N1CCN(c2ccccn2)CC1,i,i,i,i,i,i
COC(=O)[C@]12CCCCC=C1N(CCC1=CCCCC1)C(=O)[C@H](CC(=O)N1CCCCC1)C2,i,i,i,i,i,i
O=C1C=C(c2c(O)ccc3ccccc23)c2ccccc2C1=O,47,i,i,i,i,i
NS(=O)(=O)c1ccc(Nc2nc(-c3cccc([N+](=O)[O-])c3)cs2)cc1,i,i,i,i,i,i
CC1CCCN(CCC(=O)c2ccccc2)C1 (stereo unspecified),i,i,i,i,i,i
CCCCCNCc1ccc(Cl)cc1,i,i,i,i,i,i
Cc1cc(C)n(-c2ccc(C(=O)Nc3cccc([N+](=O)[O-])c3)cc2)n1,i,i,27,i,i,i
Cc1cc(NC(=O)COc2ccc(C)c(C)c2)no1,i,i,i,i,i,i
CCN(CC(=O)Nc1ccccc1C(F)(F)F)C(=O)CSCC(=O)Nc1cc(C)on1,i,i,i,i,22.8,i
COc1cc(OC)cc(OC2(C)CCN(Cc3ccc(OC(C)C)cc3)C2)c1 (stereo unspecified),53,i,i,i,i,i
CCOC(=O)C1=NN(c2ccc(OC)cc2)C2C(=O)N(c3ccccc3OC)C(=O)C12 (stereo unspecified),i,i,i,i,i,i
CCn1c(CNC(=O)COc2ccc(C(C)C)cc2)nnc1SCC(=O)Nc1ccccc1C(C)C,i,i,28,i,i,i
COc1ccnc(Oc2ccccc2)c1C(=O)N/C=N/OCc1ccc(F)cc1Cl,i,35,i,i,i,i
CNCCNC[C@H](Cc1cccc2ccccc12)NCCc1ccccc1,i,i,i,i,i,i
O=C(N/C(=C/c1ccc(Cl)cc1)c1nc2ccccc2[nH]1)c1ccco1,i,i,i,i,i,i
Clc1cccc(Cc2c(C3CCCCC3)nc3ccc(Br)cn23)c1,i,i,i,i,i,i
Fc1ccc(/C=C2\CCCC3=C2Nc2ncnn2C3c2ccc(F)cc2)cc1 (stereo unspecified),27.9,i,i,i,i,i
Cc1ccccc1NC(=S)N1CCN(c2ccccc2)CC1,i,i,i,i,i,i

# Assay outcomes: PubChem, The Scripps Research Institute Molecular Screening Center
